High-throughput results as filed in PubChem BioAssay.
Most compounds without a hit are left out; they make up all but 1.4% or so of the library.
FXIa inh: blocks human coagulation factor XIa protease activity; inhibition, % at 5 µM; P03951; 220,000 compounds, 0.14% hits; purified FXIa, Boc-Glu-Ala-Arg-AMC fluorogenic substrate;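 active means inhibition of at least 40%; inactive means inhibition below 40%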;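 further: fluorescence of freed AMC excited at 355 nm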
Calpain2 inh: blocks pig calpain II enzyme activity; purified calpain II, fluorogenic peptide substrate, 30 min; inhibition, % at 16 µM; 220,000 compounds, 0.37% hits; AID 1236;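 active means inhibition above about 50%, limit read from the data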
FXIIa inh 1536: factor XIIa (human) inhibition. P00748. purified FXIIa, Boc-QGR-AMC fluorogenic substrate, 2 h. inhibition, % at 5 µM. 220,000 compounds, 0.3% hits; in the data active means inhibition above about 40%
Target sequence (P00748 20-372 limits assumed): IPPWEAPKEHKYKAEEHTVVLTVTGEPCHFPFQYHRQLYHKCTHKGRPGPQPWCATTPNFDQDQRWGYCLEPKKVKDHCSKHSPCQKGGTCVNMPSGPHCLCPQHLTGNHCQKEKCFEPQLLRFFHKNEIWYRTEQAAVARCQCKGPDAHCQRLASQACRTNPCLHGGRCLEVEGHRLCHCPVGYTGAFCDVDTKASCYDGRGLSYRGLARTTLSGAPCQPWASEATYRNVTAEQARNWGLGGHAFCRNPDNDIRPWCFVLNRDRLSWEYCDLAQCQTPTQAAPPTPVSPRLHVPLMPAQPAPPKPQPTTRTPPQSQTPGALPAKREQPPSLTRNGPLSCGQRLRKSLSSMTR
Target sequence (P00748 373-615 limits assumed): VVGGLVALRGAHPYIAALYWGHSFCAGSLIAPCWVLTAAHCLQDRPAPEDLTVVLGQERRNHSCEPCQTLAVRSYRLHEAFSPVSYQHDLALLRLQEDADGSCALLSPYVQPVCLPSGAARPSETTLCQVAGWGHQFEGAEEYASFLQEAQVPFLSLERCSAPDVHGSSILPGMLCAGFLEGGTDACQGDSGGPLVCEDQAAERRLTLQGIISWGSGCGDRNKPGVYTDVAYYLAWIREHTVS
hK5 inh: inhibitors of human kallikrein 5; recombinant hK5, fluorogenic AMC substrate cleavage; inhibition, % at 5 µM; 210,000 compounds, 0.59% hits;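 active means inhibition of 40% or more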
thrombin 1536: inhibitors of human thrombin; P00734; alpha-thrombin, Boc-VPR-AMC fluorogenic substrate cleavage; inhibition, % at 5 µM; 220,000 compounds, 0.26% hits; AID 1046;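 active means inhibition at or above 40%; inactive means inhibition below 40%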
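System – human alpha-thrombin protein · Reagent – Boc-VPR-AMC substrate, 15 µM final · Compound – 5 µM single dose in 0.2% DMSO · Schedule – reaction at room temperature · Technique – AMC fluorescence at 355 nm excitation and 460 nm emission · Read-out basis – % inhibition relative to enzyme controls and enzyme-free blanks · Control set – no-compound enzyme wells and no-enzyme blanks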
Large screens that a line does not name were inactive.

Cc1ccc(N/N=C2\CCS(=O)(=O)c3sccc32)cc1	Calpain2 inh 54
Cc1cc(C(=O)Cn2nc(C(=O)O)c3ccccc3c2=O)c(C)n1-c1ccc(F)cc1	none
CCOc1ccc(S(=O)(=O)N2CCCCC2)c(C)c1C	Calpain2 inh 57
O=C1OC(Nc2ccccn2)c2ccccc21 (stereo unspecified)	none
COc1cc(C(=O)OCC(C)=O)ccc1OCc1c(C)noc1C	FXIa inh 42, hK5 inh 42 (no result: thrombin 1536)
CCc1cc2c(=O)c(-c3ccc4c(c3)OCCO4)c(C)oc2cc1OS(C)(=O)=O	none
CCC1CCC2(CC1)SCC(=O)N2c1ccccc1 (stereo unspecified)	FXIa inh 59, hK5 inh 63
Cc1ccc(C(=O)N/C(=C\c2ccccc2)C(=O)NCCCn2ccnc2)cc1	none
Cc1cccc(NC2=NCC(=O)N2Cc2cccs2)c1	none
CCOC(=O)COc1c(/C=N\OC)cc(Cl)cc1OC	none
COc1ccccc1NC(=S)N(Cc1ccco1)Cc1cc2cc(C)ccc2[nH]c1=O	thrombin 1536 47.7
CCOc1ccc(-n2c(SCC(=O)Nc3cc(C)on3)nc3c([nH]c4ccccc43)c2=O)cc1	none
O=C(CCC1CCCN(C(=O)C2(c3ccccc3)CC2)C1)N1CCN(c2ccccn2)CC1 (stereo unspecified)	thrombin 1536 96
COCC(C)n1c(C)cc(C(=O)COC(=O)CNC(=O)c2ccccc2)c1C (stereo unspecified)	none
CCCc1cc(=O)[nH]c(Nc2ccc3c(c2)OCCO3)n1	none
S=c1[nH]nc(-c2cc(-c3ccccc3)n[nH]2)n1/N=C/C(Br)=C/c1ccccc1	none
CCn1nc(C(=O)OCC(=O)c2c[nH]c3ccccc23)c2ccccc2c1=O	Calpain2 inh 55.9
Nc1cccc2c1C(=O)N(C(=O)c1ccco1)C2=O	thrombin 1536 47
O=C1c2ccccc2C(=O)c2c1cccc2N1CCCC1	Calpain2 inh 51
CCOC(=O)c1ccc(Oc2nc(OC)cc(OC)n2)cc1	none
CCOC(=O)c1nc(-c2ccc(OC)c(OC)c2)no1	none (no result: hK5 inh)
CSc1nc(-c2ccc(Cl)cc2)nn1C(=O)c1ccccc1	hK5 inh 63.3
Cn1cccc1C(=O)Nc1nc(-c2ccccn2)cs1	FXIa inh 46.8
Cc1ccc(C(C(=O)NC2CCCC2)N(C(=O)Cc2cccs2)c2ccc(C)c(C)c2)o1 (stereo unspecified)	Calpain2 inh 63
COc1cc(OC)cc(C(=O)N[C@H](C(=O)OCC(=O)N2CCc3ccccc32)C(C)C)c1	none
Cc1ccc(C)c(SCC(=O)OCC(=O)Nc2ccc(S(=O)(=O)N3CCOCC3)cc2)c1	thrombin 1536 49.6
Cc1ccc(C(=O)NC(C)C(c2cccs2)N2CCCC2)s1 (stereo unspecified)	thrombin 1536 45 (no result: FXIIa inh 1536)
CCOC(=O)C1=C(C)NC(=S)NC1c1ccsc1 (stereo unspecified)	none
O=C(COc1ccc(Cl)cc1Cl)Nc1nc2n(n1)C(c1ccccc1)CC(=O)N2 (stereo unspecified)	hK5 inh 58
Cc1ccc(O)c(-c2cc(-c3ccccc3C)[nH]n2)c1	hK5 inh 50.5
COc1cc(NC(=O)c2ccco2)c(OC)cc1NC(=O)Nc1cccc(Cl)c1	hK5 inh 46.2
COc1ccc(NC(=S)Nc2ccc3cn[nH]c3c2)cc1	thrombin 1536 49
COc1ccc(-c2[nH]ncc2-c2ccc3c(c2)OCCO3)c(O)c1	hK5 inh 49, thrombin 1536 101
COc1ccc(Cn2c(=O)c3c(nc(NCCO)n3C)n(C)c2=O)cc1	none
C/C(N)=C(/C#N)C(=O)COC(=O)CNS(=O)(=O)c1c(F)cccc1F	none
CCOc1cc(/C=N/NC(=O)C(=O)N2CCCC2)ccc1O	none
Cn1c(N)c(C(=O)COC(=O)C2CCC(C(C)(C)C)CC2)c(=O)n(C)c1=O (stereo unspecified)	Calpain2 inh 109.9
CCCc1cc(-c2[nH]ncc2-c2ccc3c(c2)OCCCO3)c(O)cc1OC	none
CCOc1ncccc1C(=O)OCC(=O)Nc1ccc(C(N)=O)cc1	FXIIa inh 1536 45, hK5 inh 42
CCCN1C(=O)/C(=N\OCC(=O)NC23CC4CC(CC(C4)C2)C3)c2ccccc21	none
COc1ccc(CN2CCc3ccccc3C2)c(OC)c1	none
Cc1ccc(N(C(=O)CCl)C(C(=O)NC2CCCCC2)c2cccnc2)cc1C (stereo unspecified)	Calpain2 inh 102
O=C(Cc1ccc(Cl)cc1)Nc1ncc([N+](=O)[O-])s1	Calpain2 inh 77.2
O=c1c2[nH]c3cccc(Cl)c3c2ncn1CCN1CCCCC1	FXIIa inh 1536 43
CCN(CC)S(=O)(=O)c1cccc(NC(=O)c2cc(=O)[nH]c3ccccc23)c1	none
O=C1c2ccccc2C(=O)N1/N=C/c1ccc(O)c(O)c1O	hK5 inh 45
Cc1cc(NS(=O)(=O)c2ccc(NC(=S)NC(=O)c3ccccc3)cc2)no1	none
CCCCCc1ccc(CC(=O)Nn2c(C)nc3ccccc3c2=O)cc1	none
COc1ccc(CNc2nc3c(c(=O)n(Cc4ccc(Br)cc4)c(=O)n3C)n2C)cc1	Calpain2 inh 88.5
Cn1c(=O)c2[nH]c(COc3ccc(C(C)(C)C)cc3)nc2n(C)c1=O	none
Cc1ccc(N(C)C(=O)N2CCN(S(=O)(=O)c3ccc(C)c(C)c3)CC2)cc1	none
CCCCNC(=S)N/N=C/c1ccccc1F	Calpain2 inh 72
COc1cc(C(=S)N2CCN(c3ccccc3Cl)CC2)cc(O)c1O	none
COc1ccc(Cc2nnc(NS(=O)(=O)c3ccc(Cl)cc3)s2)cc1OC	none
Cc1ccc(/C=N/NC(=O)c2cccc(S(=O)(=O)N3CCOCC3)c2)o1	none
Cc1cc(C(=O)CN2C(=O)c3ccccc3C2=O)c(C)n1C1CC1	none
COC(/C=C/Nc1ccc(Br)cc1)=C(C#N)C#N	hK5 inh 49
CC(C)=CCN1CCN(Cc2cc(F)ccc2-n2nc(C)cc2C)CC1CCO (stereo unspecified)	none
Cn1c(N)c(C(=O)COC(=O)CC2CC3CCC2C3)c(=O)n(C)c1=O (stereo unspecified)	Calpain2 inh 92
O=C1C(C=NCCN2CCOCC2)=C(O)c2ccccc21	none
CCCC(=O)Nc1cccc(-c2nc3ccccc3c(=O)o2)c1	none
Cc1ccccc1-c1nnc(-c2ccccc2)o1	none
O=C1OC(Nc2ncccn2)c2ccccc21 (stereo unspecified)	FXIIa inh 1536 106.1, hK5 inh 41.8
CCN(CC)S(=O)(=O)c1ccc2c(c1)c(=O)c(C(=O)NCc1ccc3c(c1)OCO3)cn2C	thrombin 1536 64
O=C(/C=C\c1ccc2c(c1)OCO2)CC1(O)C(=O)Nc2ccccc21 (stereo unspecified)	none
